Out of some 340,000 compounds screened, about 3,000 (0.88%) were called active. The list comes from a sample in which actives are over-represented; it also holds similar structures and randomly drawn compounds. Values without a mark were called inactive.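 How the source made its calls: active means inhibition above about 50% at 20 µM (limit read from the data); inactive means the rest.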

Usually inhibition stands for the relative decrease from the control value, in per cent.

Chain of Carboxy-terminal domain RNA polymerase II polypeptide A small phosphatase 1 (Homo sapiens) (Q9GZU7 76-261 limits assumed): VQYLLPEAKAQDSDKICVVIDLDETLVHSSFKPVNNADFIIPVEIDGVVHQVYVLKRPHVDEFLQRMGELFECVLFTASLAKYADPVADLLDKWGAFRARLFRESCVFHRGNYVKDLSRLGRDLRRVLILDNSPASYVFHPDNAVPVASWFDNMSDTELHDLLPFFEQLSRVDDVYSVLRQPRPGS

The target of the assay is Carboxy-terminal domain RNA polymerase II polypeptide A small phosphatase 1 (Homo sapiens) (UniProt Q9GZU7). As to the kind of experiment: Scp-1 phosphatase inhibitors, primary screen, biochemical, colorimetric, uHTS (AID 493091).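 Further: plate controls were DMSO wells with enzyme for no effect and wells lacking enzyme for full effect.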 As to conditions: Recombinant Scp1, phosphopeptide, malachite green phosphate absorbance; at 20 µM; active compounds read high. In a few lines: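 Assay system: SCP-1 catalytic fragment, aa 76-261 | Buffer or medium: Tris acetate buffer pH 5.5 with MgCl2 and Tween-20 | Compound: One concentration, 20 µM, with 1.0% DMSO | Also added: Phospho 17-mer peptide substrate | Signal: Absorbance at 630 nm | Incubation: 45 min enzyme reaction at room temperature | Measure: % inhibition of SCP-1 phosphate liberation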
Take `CC1CCCCC1NC(=O)c1cn(C)c2ccc(S(=O)(=O)N3CCOCC3)cc2c1=O` (centres undefined): the inhibition is -8.17%. The same measure for `CC(C)c1ccc(C(=O)NCCCc2ccccc2)cc1`: -14.7%; for `O=C(c1ccc2c(c1)OCO2)N1CCN(C(=O)c2ccco2)CC1`: -10.7%. Turning to `O=C(c1cc(S(=O)(=O)N2CCOCC2)ccc1Cl)N1CCOCC1`, the inhibition was -9.49%.

Turning to `Cc1ccc(C(=O)NNC(=O)c2cc3cc4ccccc4nc3s2)cc1`, the inhibition was 83.1% (active). In the case of `N/C(=N\OC(=O)Cc1ccccc1[N+](=O)[O-])c1ccc(Br)cc1` it was -4.88%; in that of `CCNc1ccc(C(=O)OCC(=O)N2c3ccccc3NC(=O)C2(C)C)cc1[N+](=O)[O-]`, -9.83%. As to `O=c1ccc2c(-c3ccccc3S(=O)(=O)O)c3ccc(O)c(O)c3oc-2c1O`, the inhibition was 64.1% (active). Turning to `Cc1ccc(COC(=O)CN2C(=O)NC3(CCCC3)C2=O)cc1`, the inhibition was -2.24%. In the case of `Cc1noc(C)c1NC(=O)Nc1cccc2c1O[C@H](CN(C)C(=O)Nc1ccccc1)[C@@H](C)CN([C@H](C)CO)C2=O`, the inhibition is -8.19%. As for `CN(c1ccccc1)S(=O)(=O)c1cccc(C(=O)NNC(=O)c2ccncc2)c1`, the inhibition is -6.19%. In the case of `CCNC(=S)NNC(=O)c1ccc2ncccc2c1`, the inhibition was -9.05%. In the case of `Cc1ccc(/C=C/C(=O)Nc2cc(S(=O)(=O)N3CCCCCC3)ccc2OCC(F)(F)F)o1` it was -9.11%; in that of `CN(C)[C@@H]1C(=O)C(C(N)=O)=C(O)[C@@]2(O)C(=O)C3=C(O)c4c(O)ccc(Cl)c4[C@@H](O)[C@H]3C[C@@H]12`, -6.29%; in that of `O=C(Nc1cccc(F)c1)c1cc(-c2ccco2)nc2ccccc12`, 57.4% (active). In the case of `COCCCn1c(SCC(=O)NC2CCCC2)nnc1-c1ccccc1` it was -9.75%.

With `C=CC1=C(C(=O)O)N2C(=O)[C@@H](NC(=O)/C(=N\OCC(=O)O)c3csc(N)n3)[C@H]2SC1`, the inhibition was 71% (active). `CCOC(=O)C1CCCN(C(=O)CN(c2ccc(OC)cc2)S(=O)(=O)c2c(C)noc2C)C1` (centres undefined): the inhibition is 57.4% (active). On to `O=C(N/N=C/c1ccco1)c1ccc(C(=O)N/N=C/c2ccco2)o1`, for which the inhibition was 83.9% (active).

Regarding `CCOC(=O)N1CCN(c2c(NCCN3CCN(c4ccccc4F)CC3)c(=O)c2=O)CC1`, the inhibition is -8.45%. Turning to `COc1ccccc1OCCOc1ccc(/C=C2\C(=N)N3N=C(C)SC3=NC2=O)cc1`, the inhibition was -7.04%. The same measure for `Cc1ccc(CCCOC(=O)C[N+]2(C)CCCC2)cc1`: 101% (active); for `O=C(CSc1nc2ccccc2c(=O)[nH]1)Nc1nc(-c2ccc(Br)cc2)cs1`: 3.75%.

For the compound `CCOC(=O)C1(S(=O)(=O)c2ccc(Cl)cc2)CCN(Cc2ccccc2)CC1`, the inhibition is -6.96%. `Cc1cc(=O)[nH]c(N/N=C/c2c(C)nn(-c3ccccc3Cl)c2Cl)n1`: the inhibition was -253%.

As to `CC1CC(=O)N(CC(=O)Nc2cccc(Cl)c2)c2ccccc2S1(=O)=O` (centres undefined), the inhibition was -2.39%. The same measure for `COCCNC(=O)Nc1ccc2nc(-c3ccco3)c(-c3ccco3)nc2c1`: 79.6% (active); for `O=CN1CCN(C(=O)c2ccc3c(c2)OCO3)CC1`: -4.58%. In the case of `COc1ccc2c(C)c(CCC(=O)NC3CC3)c(=O)oc2c1C` it was -1.31%; in that of `COC(=O)c1ccccc1NC(=O)CN(Cc1ccc(Cl)cc1)S(C)(=O)=O`, -4.27%. Take `Cc1noc(C)c1-c1ccc2ncnc(NC(C)c3ccco3)c2c1` (centres undefined): the inhibition is 8.09%. On to `C#CCOCCOCCOCCNc1nc(N2CCN(C(=O)C([C@@H](C)O)n3cc([C@@H](N)CCCCN)nn3)CC2)nc(N2CCN(C(=O)[C@H](CCCCN)n3cc(CN)nn3)CC2)n1` (some centres undefined), for which the inhibition was -0.3%. The same measure for `CC1(C)CCc2nc(SCc3ccccc3)c(C#N)cc2C1`: -11.5%; for `COc1ccc(S(=O)(=O)NCCc2cc3ccc(C)c(C)c3[nH]c2=O)cc1`: -6.43%. With `CCc1ccc(C2C(C#N)=C(N)N(N3CCOCC3)C3=C2C(=O)CC(C)(C)C3)s1` (centres undefined), the inhibition was 8.56%.

As to `O=C(NCCCNCc1ccccc1)c1ccc(/C=N/O)nc1`, the inhibition was -4.62%. Take `CSc1ccccc1NC(=O)C(C)N1C(=O)c2ccccc2S1(=O)=O` (centres undefined): the inhibition was 39.4%. As for `COc1ccc(CN2CCC(n3nccc3NC(=O)CCCc3ccccc3)CC2)cc1C`, the inhibition was 6.87%.

Take `CCN(CC)CCN(C(=O)c1cccc([N+](=O)[O-])c1)c1nc2ccc(OC)cc2s1`: the inhibition was -1.97%. In the case of `O=C(Cn1nnc(-c2ccc3c(c2)OCO3)n1)NCc1ccco1`, the inhibition is 60.1% (active). With `CC(=O)c1ccc(NC(=O)CSc2nc3ccccc3c(=O)n2CCCN2CCOCC2)cc1`, the inhibition was -7.5%. Consider `COc1ccc2oc(=N)c(C(=O)Nc3ccc(Br)cc3)cc2c1`, for which the inhibition is 2.27%. For `N#CCC(=O)N/N=C/c1ccc(SCC(=O)Nc2ccccc2)o1`, the inhibition is -8.26%. As to `Cc1ccc(NC(=O)C(=O)NCc2ccco2)c(C)c1`, the inhibition was -2.49%.

As to `COC(=O)CSc1ccc2nnc(CCNS(=O)(=O)c3ccc(C)cc3)n2n1`, the inhibition was -10.5%.

Consider `O=C(Cc1ccc([N+](=O)[O-])cc1)N/N=C/c1ccco1`, for which the inhibition is -11.8%.

As to `CC(C)=CCN1CCN(Cc2cc3ccccc3[nH]2)CC1CCO` (centres undefined), the inhibition was -3.55%. With `COc1cccc2cc(-c3cc(=O)oc4cc(C)c(O)cc34)oc12`, the inhibition is 58.8% (active). Consider `CC(=O)Nc1ccc(S(=O)(=O)NC(C)C(=O)OCCOc2ccc(F)cc2)cc1` (centres undefined), for which the inhibition is -7.64%. On to `CC1=NN(C(=O)CCCc2ccccc2)C(O)(C(F)(F)F)C1` (centres undefined), for which the inhibition was -2.98%.

Consider `Cc1cccc(C)c1NC(=O)COC(=O)c1ccccc1O`, for which the inhibition was -5.49%.

Turning to `CCOc1ccc(N(CC(=O)OC)S(=O)(=O)c2c(C)noc2C)cc1`, the inhibition is -4.21%. The same measure for `CSc1ccc(C#N)cc1NC(=O)c1cccc(Cl)c1`: -21.5%.

In the case of `C[n+]1ccc(C(=O)NCc2ccccc2)cc1`, the inhibition is 92.7% (active).

With `COc1ccc(NS(=O)(=O)c2ccc(N3CCN(CCO)CC3)c([N+](=O)[O-])c2)cc1`, the inhibition was -2.43%. Consider `O=C(NCc1cccc(Cl)c1)C1CCN(c2nnc(N3CCCC3=O)s2)CC1`, for which the inhibition was -6.55%. Turning to `O=C(Oc1ccc(-c2nc(-c3ccccn3)no2)cc1)c1ccccc1`, the inhibition was 7.66%. Take `Cc1ccn2c(=O)nc(SCC(=O)NCc3ccc(F)cc3)nc2c1`: the inhibition was 16.3%.

With `CC(=O)CSc1nc(CCc2ccccc2)c(C#N)c(=O)[nH]1`, the inhibition is -7.04%. On to `O=C(O)c1ccccc1/C=N/Nc1ccc(S(=O)(=O)Nc2ccc(Cl)cc2)cc1[N+](=O)[O-]`, for which the inhibition is -7.5%. `COc1ccc(OC)c(S(=O)(=O)NCCC(C)C)c1`: the inhibition was -1.08%.

In the case of `CSc1ccc(Cl)c(C(=O)OCC(=O)N2CCNC2=O)c1`, the inhibition is 0.5%. On to `Cc1nnc(SCC(=O)Nn2cnnc2)s1`, for which the inhibition was -3.13%. In the case of `O=C(c1cc2c(s1)CCC2)N1CCN(c2ccccc2)CC1`, the inhibition was 51.2% (active). In the case of `O=S1(=O)CC/C(=N\Nc2ccc(F)cc2)c2ccsc21`, the inhibition is -1.87%.

Take `CC(=O)c1ccc(NC(=O)C(C)N(C)CC(=O)Nc2ccccc2Cl)cc1` (centres undefined): the inhibition is 9.97%.

For the compound `Cc1ccccc1C(=O)NCC(c1ccco1)N1CCc2ccccc21` (centres undefined), the inhibition is 3.6%. In the case of `CC(=O)OCCC(C)C` it was 12.2%; in that of `O=C(COC(=O)/C=C/c1ccc(Br)o1)Nc1cccc(S(=O)(=O)N2CCOCC2)c1`, 56% (active).

Consider `CN(C(=O)COC(=O)c1cc(-c2ccco2)nc2ccccc12)C1CCS(=O)(=O)C1` (centres undefined), for which the inhibition was 88.8% (active). Turning to `CN1CCN(C2Cc3ccc(Cl)cc3Sc3ccc(F)cc32)CC1` (centres undefined), the inhibition was -3.27%.

For the compound `O=c1c(-c2ccccc2)cnc2n1CCS2`, the inhibition is -9.56%. As to `COc1ccccc1/C=C/C(=O)OCC(=O)NC1CCCCCC1`, the inhibition was -7.74%. Consider `Cc1cccc(Cn2cnc3c(N)c(C)c(C)cc32)c1`, for which the inhibition was -2.5%.

Take `Cc1c(CCC(=O)O)c(=O)oc2c(C)c(OCc3ccccc3Cl)ccc12`: the inhibition is 97.5% (active). For the compound `O=C(CNC(=O)c1cc2c(s1)CCC2)Nc1ccccc1Br`, the inhibition was -7%. In the case of `C/C(CC(=O)Nc1ccc(Cl)cc1)=N\NC(=O)C(=O)NCCO`, the inhibition was -2.46%.

Regarding `CC(CC(=O)Nc1ccccc1)n1ccnc1` (centres undefined), the inhibition is -3.02%. In the case of `CC(C)(C)c1cc2cccnc2n1Cc1cccc(F)c1`, the inhibition is -1.78%.

Consider `COCCOC(=O)C1=C(C)NC(=O)NC1c1cc2c(cc1Br)OCO2` (centres undefined), for which the inhibition is -6.54%.

On to `COCCNC(=O)c1snc2ccc(Cl)cc12`, for which the inhibition is -6.6%. As to `O=C(O)c1ccc(NS(=O)(=O)c2cccc3nsnc23)cc1`, the inhibition was -2.95%. Consider `O=C(Nc1cc(S(=O)(=O)N2CCCCC2)ccc1Cl)C1COc2ccccc2O1` (centres undefined), for which the inhibition was 55.3% (active).

On to `O=C(CNC(=O)C(c1ccccc1)c1ccccc1)N/N=C\c1ccc2c(c1)OCO2`, for which the inhibition was 59.5% (active). Consider `Cc1cc(C)cc(C(=O)NC2C(=O)N3C(C(=O)O)=C(CSc4nnc(C)s4)CSC23)c1` (centres undefined), for which the inhibition is 4.73%. On to `CNc1[nH]ncc1[N+](=O)[O-]`, for which the inhibition was -7.97%. In the case of `C=C(C)C(=O)Nc1cccc(C2=NOC3(C2)C[C@H](C(N)=O)N(C(=O)C(c2ccccc2)c2ccccc2)C3)c1` (some centres undefined) it was 70.2% (active); in that of `O=P(O)(CP(=O)(c1ccccc1)c1ccccc1)c1ccccc1`, -4.63%. For the compound `O=C1CCC/C=C\C[C@@H](CC(=O)N(CCO)Cc2ccccc2)C(=O)NCCO1`, the inhibition is -0.23%. Turning to `N#CC1=C(SCc2ccc(C#N)cc2)N=C(N)C(c2nc(-c3ccccc3)cs2)C12CCCCC2` (centres undefined), the inhibition is -1.99%. In the case of `CC(=O)N1CCN(C(=O)c2cc(-c3ccc(C)o3)nc3ccccc23)CC1` it was -8.9%; in that of `C/C(=N\Nc1ncc(Cl)cc1Cl)c1ccc(S(=O)(=O)NCc2ccco2)cc1`, -6.85%; in that of `COC(=O)c1ccc(SCc2ccccc2)nc1`, -6.97%. In the case of `Cc1c(CCO)c(=O)n(-c2ccccc2)n1S(=O)(=O)c1ccc(F)cc1`, the inhibition was -6.22%.

The values above are taken from PubChem BioAssay AID493091 (Sanford-Burnham Center for Chemical Genomics, 2011).
